From ChEMBL document CHEMBL2046289, “Novel 2-(2-(benzylthio)-1H-benzo[d]imidazol-1-yl)acetic acids: discovery and hit-to-lead evolution of a selective CRTh2 receptor antagonist chemotype” (Bioorg Med Chem Lett, 2012)
Values after ≈ are worked out from the molar mass of the structure shown.

Key:
Cytochrome P450 2D6 = Cytochrome P450 2D6 (Homo sapiens, UniProt P10635); assay: Inhibition of CYP2D6; assay type: ADME
[1] = Intrinsic clearance in rat liver microsomes assessed per mg protein; assay type: ADME, Microsome; details: read-out: CLH
[2] = Clearance in Wistar rat at 1 mg/kg, iv and 10 mg/kg, po; assay type: ADME, organism-based; details: in vivo
In short: (§1)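 Male Wistar rats, 3 animals per experiment; intravenous dose 1 mg/kg and oral dose 10 mg/kg, each given as a solution.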

[3] = Metabolic stability of the compound in human plasma assessed as compound remaining after 4 hrs; assay type: ADME, cell-free; details: read-out: Stability
Cytochrome P450 3A4 [4] = biological target: T1, Cytochrome P450 3A4 (Homo sapiens, UniProt P08684); assay: Inhibition of CYP3A4 using testosterone as substrate; assay type: ADME
[5] = Volume of distribution at steady state in Wistar rat at 1 mg/kg, iv and 10 mg/kg, po; assay type: ADME, organism-based; details: in vivo, read-out: Vdss; in short: as §1
[6] = biological target: T2, Prostaglandin D2 receptor 2 (Homo sapiens, UniProt Q9Y5Y4); assay: Displacement of [3H]-PGD2 from human CRTh2 receptor expressed in HEK293 cells in presence of 0.5% human serum albumin; assay type: cell-based
T2 sequence (Q9Y5Y4 whole entry): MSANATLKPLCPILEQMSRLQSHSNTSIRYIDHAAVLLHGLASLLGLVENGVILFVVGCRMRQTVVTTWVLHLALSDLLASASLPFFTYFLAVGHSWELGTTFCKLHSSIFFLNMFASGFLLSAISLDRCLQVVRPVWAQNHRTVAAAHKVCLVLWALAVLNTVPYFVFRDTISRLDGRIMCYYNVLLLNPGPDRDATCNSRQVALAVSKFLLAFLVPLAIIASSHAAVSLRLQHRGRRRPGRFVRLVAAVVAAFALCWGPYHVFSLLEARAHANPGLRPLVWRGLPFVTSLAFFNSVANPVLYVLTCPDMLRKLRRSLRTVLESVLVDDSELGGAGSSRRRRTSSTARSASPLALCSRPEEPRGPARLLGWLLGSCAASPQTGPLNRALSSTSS

[7] = Half life in Wistar rat at 1 mg/kg, iv and 10 mg/kg, po; assay type: ADME, organism-based; details: in vivo; in short: as §1
[8] = Lipophilicity, log D of the compound at pH 7.4; assay type: physicochemical; details: buffer
[9] = Solubility of the compound in 0.1 M HCl; assay type: physicochemical; details: buffer
[10] = biological target: T2, Prostaglandin D2 receptor 2; assay: Displacement of [3H]-PGD2 from human CRTh2 receptor expressed in HEK293 cells; assay type: cell-based
[11] = biological target: T2, Prostaglandin D2 receptor 2; assay: Antagonist activity at human CRTh2 receptor expressed in HEK293 cells assessed as inhibition of PGD2-induced calcium flux by FLIPR assay; assay type: functional, cell-based
[12] = Stability of the compound in simulated gastric fluid assessed as compound remaining after 1 hr; assay type: physicochemical; details: read-out: Stability
In short: (§2)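 Compound incubated in simulated gastric fluid for 1 h or simulated intestinal fluid for 4 h; unchanged parent recovered quantified by LC-MS, expressed as % parent remaining.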

[13] = Intrinsic clearance in rat hepatocytes assessed per 10^6 cells; assay type: ADME, cell-based, Hepatocyte; details: read-out: CLH
Cytochrome P450 3A4 [14] = biological target: T1, Cytochrome P450 3A4; assay: Inhibition of CYP3A4 using midazolam as substrate; assay type: ADME
[15] = Stability of the compound in simulated intestinal fluid assessed as compound remaining after 4 hrs; assay type: physicochemical; details: read-out: Stability; in short: as §2
[16] = Solubility of the compound in phosphate buffer at pH 7; assay type: physicochemical
Cytochrome P450 2C9 = Cytochrome P450 2C9 (Homo sapiens, UniProt P11712); assay: Inhibition of CYP2C9; assay type: ADME
[17] = biological target: T3, Prostaglandin D2 receptor (Homo sapiens, UniProt Q13258); assay: Displacement of [3H]-PGD2 from human DP1 receptor expressed in CHO cells; assay type: cell-based
T3 sequence (Q13258 whole entry): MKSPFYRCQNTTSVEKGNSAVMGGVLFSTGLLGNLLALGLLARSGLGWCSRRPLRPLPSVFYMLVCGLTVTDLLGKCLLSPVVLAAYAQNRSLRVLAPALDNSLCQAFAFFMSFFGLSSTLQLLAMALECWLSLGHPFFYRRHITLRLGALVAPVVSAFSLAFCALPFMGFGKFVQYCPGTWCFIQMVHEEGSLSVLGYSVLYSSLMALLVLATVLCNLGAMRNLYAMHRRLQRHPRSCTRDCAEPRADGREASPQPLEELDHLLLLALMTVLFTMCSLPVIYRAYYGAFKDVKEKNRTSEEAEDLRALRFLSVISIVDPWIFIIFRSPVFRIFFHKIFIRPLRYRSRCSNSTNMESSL

[18] = Solubility of the compound in Tris buffer at pH 9; assay type: physicochemical
Thromboxane A2 receptor = biological target: T4, Thromboxane A2 receptor (Homo sapiens, UniProt P21731); assay: Antagonist activity at human TP receptor by FLIPR assay; assay type: functional
T4 sequence (P21731 whole entry): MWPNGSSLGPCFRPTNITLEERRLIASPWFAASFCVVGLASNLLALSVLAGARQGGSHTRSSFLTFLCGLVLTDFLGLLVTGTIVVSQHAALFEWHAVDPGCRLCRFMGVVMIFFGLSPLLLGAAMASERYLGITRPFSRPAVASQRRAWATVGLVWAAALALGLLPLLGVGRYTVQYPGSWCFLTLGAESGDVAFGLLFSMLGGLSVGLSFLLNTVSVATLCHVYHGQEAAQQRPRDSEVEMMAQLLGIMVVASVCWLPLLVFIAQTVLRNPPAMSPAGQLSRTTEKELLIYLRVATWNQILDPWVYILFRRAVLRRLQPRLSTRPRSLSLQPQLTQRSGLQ

[19] = Oral bioavailability in Wistar rat at 10 mg/kg; assay type: ADME, organism-based; details: in vivo; in short: as §1
[20] = AUC in Wistar rat at 10 mg/kg, po; assay type: ADME, organism-based; parameters: dose 10 mg/kg, route oral; details: plasma; in short: as §1
[21] = Intrinsic clearance in human liver microsomes assessed per mg protein; assay type: ADME, Microsome; details: read-out: CLH

T1 sequence (P08684 whole entry): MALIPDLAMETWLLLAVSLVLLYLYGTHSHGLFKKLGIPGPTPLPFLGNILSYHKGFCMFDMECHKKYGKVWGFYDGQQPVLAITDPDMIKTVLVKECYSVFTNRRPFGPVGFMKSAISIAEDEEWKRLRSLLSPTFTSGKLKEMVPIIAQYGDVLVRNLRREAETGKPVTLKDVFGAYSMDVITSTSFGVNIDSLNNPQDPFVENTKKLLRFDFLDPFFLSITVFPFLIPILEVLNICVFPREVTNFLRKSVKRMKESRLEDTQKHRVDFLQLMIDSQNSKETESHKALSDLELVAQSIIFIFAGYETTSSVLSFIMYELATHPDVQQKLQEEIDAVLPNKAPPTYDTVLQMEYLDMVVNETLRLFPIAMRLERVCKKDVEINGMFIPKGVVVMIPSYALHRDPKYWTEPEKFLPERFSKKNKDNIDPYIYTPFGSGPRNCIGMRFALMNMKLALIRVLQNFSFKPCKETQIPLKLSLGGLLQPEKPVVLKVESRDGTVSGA
Cytochrome P450 2C9, sequence (P11712 whole entry): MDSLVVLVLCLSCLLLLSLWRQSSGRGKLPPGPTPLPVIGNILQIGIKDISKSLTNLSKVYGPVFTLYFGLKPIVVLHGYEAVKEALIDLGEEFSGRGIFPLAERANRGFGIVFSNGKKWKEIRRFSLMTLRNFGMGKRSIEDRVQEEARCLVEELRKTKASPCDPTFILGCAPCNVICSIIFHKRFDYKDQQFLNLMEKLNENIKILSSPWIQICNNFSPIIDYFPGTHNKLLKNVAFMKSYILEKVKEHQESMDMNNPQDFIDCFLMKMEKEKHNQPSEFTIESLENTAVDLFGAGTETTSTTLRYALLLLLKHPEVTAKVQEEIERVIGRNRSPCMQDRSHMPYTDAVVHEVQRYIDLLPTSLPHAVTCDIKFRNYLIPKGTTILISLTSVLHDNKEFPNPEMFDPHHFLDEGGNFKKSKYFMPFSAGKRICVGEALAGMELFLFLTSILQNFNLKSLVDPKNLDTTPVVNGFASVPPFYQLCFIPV
Cytochrome P450 2D6, sequence (P10635 whole entry): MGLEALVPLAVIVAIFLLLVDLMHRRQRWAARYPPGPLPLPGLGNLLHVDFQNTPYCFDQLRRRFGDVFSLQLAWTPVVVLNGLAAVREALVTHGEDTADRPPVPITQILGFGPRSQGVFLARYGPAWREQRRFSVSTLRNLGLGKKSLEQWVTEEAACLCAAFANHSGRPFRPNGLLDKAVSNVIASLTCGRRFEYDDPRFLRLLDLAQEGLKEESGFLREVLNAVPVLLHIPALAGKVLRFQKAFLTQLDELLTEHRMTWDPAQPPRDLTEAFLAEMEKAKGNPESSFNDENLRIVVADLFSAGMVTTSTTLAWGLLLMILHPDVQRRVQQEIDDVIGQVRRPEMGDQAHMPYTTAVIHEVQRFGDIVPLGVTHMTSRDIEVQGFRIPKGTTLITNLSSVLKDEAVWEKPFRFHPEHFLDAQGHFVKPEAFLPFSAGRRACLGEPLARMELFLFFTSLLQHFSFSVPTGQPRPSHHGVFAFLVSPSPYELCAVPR

Row | IC50 (Cytochrome P450 2D6) | microsomal CLint [1] | clearance [2] | remaining at 4 h [3] | IC50 (Cytochrome P450 3A4 [4]) | Vd [5] | IC50 [6] | half-life [7] | logD [8] | solubility [9] | IC50 [10] | IC50 [11] | remaining at 1 h [12] | hepatocyte CLint [13] | IC50 (Cytochrome P450 3A4 [14]) | remaining at 4 h [15] | solubility [16] | IC50 (Cytochrome P450 2C9) | IC50 [17] | solubility [18] | Compound | other results
1 | > 50 µM | 17 µL/min/mg | 20 mL/min/kg | 100% | > 50 µM | 1.1 L/kg | 0.002 µM | 2.5 h | -1.1 | 575 µg/mL (≈ 1550 µM) | 0.008 µM | 0.025 µM | 92% | 10 µL/min/1e6 cells | 37 µM | 100% | 602 µg/mL (≈ 1630 µM) | 24 µM | > 10 µM | 583 µg/mL (≈ 1570 µM) | COc1ccc(C(C)=O)cc1CSc1nc2ccccc2n1CC(=O)O | IC50 (Thromboxane A2 receptor): > 25 µM; bioavailability [19]: 27%; AUC [20]: 2360 ng·h/mL
2 | > 50 µM | 60 µL/min/mg | 36 mL/min/kg | 100% | 15 µM | 1.2 L/kg | 0.014 µM | 0.9 h | -0.8 | 484 µg/mL (≈ 1250 µM) | 0.002 µM | 0.005 µM | 95% | 20 µL/min/1e6 cells | 10 µM | 100% | 399 µg/mL (≈ 1030 µM) | > 50 µM | > 10 µM | 583 µg/mL (≈ 1500 µM) | COc1ccc(C(C)=O)cc1CSc1nc2cc(F)ccc2n1CC(=O)O | IC50 (Thromboxane A2 receptor): > 25 µM; microsomal CLint [21]: 13 µL/min/mg; bioavailability [19]: 19%; AUC [20]: 919 ng·h/mL
